Results taken from ChEMBL document CHEMBL4024790 (J Med Chem, 2018).
Values belong to the compound of their own block, whether it stands above or below them.

Experiments:
[1] = 1-octanol/phosphate buffer solution partition coefficient, log D of the compound at pH 7.4 after 1 hr by LC-MS/MS method; type: physicochemical
[2] = Apparent intrinsic clearance in human liver microsomes; type: ADME, microsome; details: read-out: CLH(app)
Rattus norvegicus [3] = experiment: Cardiotoxicity in rat at 5 to 250 mg/kg/day, po up to 15 days by microscopic method; type: toxicity, organism-based; details: in vivo, 360 h
Method in brief: (§1)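 Exploratory rat toxicity study, oral dosing at 5, 50 and 250 mg/kg/day for up to 15 days, with microscopic examination of heart and vasculature and measurement of plasma and brain exposure.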

Rattus norvegicus [4] = experiment: Toxicity in rat assessed as effect on vasculature at 5 to 250 mg/kg/day, po up to 15 days by microscopic method; type: organism-based; details: in vivo, 360 h
Plasma = experiment: Drug uptake in rat plasma at 5 to 250 mg/kg/day, po up to 15 days by microscopic method; type: ADME, organism-based; details: in vivo, 360 h; method in brief: as §1
Brain = experiment: Drug uptake in rat brain at 5 to 250 mg/kg/day, po up to 15 days by microscopic method; type: ADME, organism-based; details: in vivo, 360 h; method in brief: as §1
Canis familiaris = experiment: Cardiotoxicity in dog assessed as arteriopathy in arteries at >= 20 mg/kg/day, po for 14 days by microscopic method; type: toxicity, organism-based, Canis lupus familiaris; details: in vivo, 336 h
[5] = molecular target: cGMP-specific 3',5'-cyclic phosphodiesterase (Homo sapiens, UniProt O76074); experiment: Inhibition of PDE5A1 (unknwon origin) using [3H]cGMP as substrate after 30 mins by SPA
Rattus norvegicus [6] = species: Rattus norvegicus
Liver [7] = experiment: Drug level in human liver microsomes treated with 4-(azetidin-1-yl)-7-methyl-5-(1-methyl-5-(5-(trifluoromethyl)pyridin-2-yl)-1H-pyrazol-4-yl)imidazo[1,5-f][1,2,4]triazine at 1 to 50 uM after 1 hr by LC-MS/MS analysis; type: ADME, microsome
Method in brief: (§2)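 Rat, dog or human liver microsomes or hepatocytes (P450 0.35–0.5 µM final) incubated with compound at 1, 10 or 50 µM in 100 mM phosphate buffer with 1 mM NADP regenerating system, 37°C for 1 h; quenched with 4 volumes acetonitrile, centrifuged, supernatant evaporated, reconstituted in 5% aqueous acetonitrile and analysed by reversed-phase LC.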

Liver [8] = experiment: Drug level in rat liver microsomes treated with 4-(azetidin-1-yl)-7-methyl-5-(1-methyl-5-(5-(trifluoromethyl)pyridin-2-yl)-1H-pyrazol-4-yl)imidazo[1,5-f][1,2,4]triazine at 1 to 50 uM after 1 hr by LC-MS/MS analysis; type: ADME, microsome; method in brief: as §2
Liver [9] = experiment: Drug level in dog liver microsomes treated with 4-(azetidin-1-yl)-7-methyl-5-(1-methyl-5-(5-(trifluoromethyl)pyridin-2-yl)-1H-pyrazol-4-yl)imidazo[1,5-f][1,2,4]triazine at 1 to 50 uM after 1 hr by LC-MS/MS analysis; type: ADME, Canis lupus familiaris, microsome; method in brief: as §2
[10] = Drug level in dog hepatocytes treated with 4-(azetidin-1-yl)-7-methyl-5-(1-methyl-5-(5-(trifluoromethyl)pyridin-2-yl)-1H-pyrazol-4-yl)imidazo[1,5-f][1,2,4]triazine at 1 to 50 uM after 1 hr by LC-MS/MS analysis; type: ADME, cell-based, Canis lupus familiaris, Hepatocyte; method in brief: as §2
[11] = Drug level in rat hepatocytes treated with 4-(azetidin-1-yl)-7-methyl-5-(1-methyl-5-(5-(trifluoromethyl)pyridin-2-yl)-1H-pyrazol-4-yl)imidazo[1,5-f][1,2,4]triazine at 1 to 50 uM after 1 hr by LC-MS/MS analysis; type: ADME, cell-based, Hepatocyte; method in brief: as §2
[12] = Drug level in human hepatocytes treated with 4-(azetidin-1-yl)-7-methyl-5-(1-methyl-5-(5-(trifluoromethyl)pyridin-2-yl)-1H-pyrazol-4-yl)imidazo[1,5-f][1,2,4]triazine at 1 to 50 uM after 1 hr by LC-MS/MS analysis; type: ADME, cell-based, Hepatocyte; method in brief: as §2
human MDR1 = experiment: Passive permeability from apical to basolateral side in MDCK cells expressing human MDR1; type: ADME, cell-based, Canis lupus familiaris; details: dog, read-out: permeability

logD at 1 h [1]: 1.8 | CLint scaled [2]: 9.5 mL/min/kg | Drug uptake (Plasma): Active | Drug uptake (Brain): Active
SMILES: CNc1ncnn2c(C)nc(-c3cnn(C)c3-c3ccc(C(F)(F)F)cn3)c12
Activity (Rattus norvegicus [3]): Non-Toxic | Activity (Rattus norvegicus [4]): Non-Toxic | Activity (Canis familiaris): Toxic

IC50 [5]: 8.9 nM
SMILES: CCCc1nn(C)c2c(=O)nc(-c3cc(S(=O)(=O)N4CCN(CC)CC4)ccc3OCC)[nH]c12

CLint scaled [2]: 93 mL/min/kg
SMILES: Cc1nc(-c2cnn(C)c2-c2ccc(C(F)(F)F)cc2)c2c(N3CCC3)ncnn12

logD at 1 h [1]: 2.9
SMILES: Cn1ncc(-c2nn(C)c3ncnc(N4CCC4)c23)c1-c1ccc(C(F)(F)F)cc1
fIC50 (Rattus norvegicus [6]): 11 nM

Drug metabolism (Liver [7]): Metabolite_Detected | Drug metabolism (Liver [8]): Metabolite_Detected | Drug metabolism (Liver [9]): Metabolite_Detected | Drug metabolism [10]: Metabolite_Detected | Drug metabolism [11]: Metabolite_Detected | Drug metabolism [12]: Metabolite_Detected
SMILES: Cc1nc(-c2cnn(C)c2-c2ccc(C(F)(F)F)cn2)c2c(N3CC(O)C3)ncnn12

logD at 1 h [1]: 2.8 | CLint scaled [2]: 33 mL/min/kg
SMILES: CNc1ncnn2c(C)nc(-c3cnn(C)c3-c3ccc(C(F)(F)F)cc3)c12
Activity (Rattus norvegicus [3]): Toxic | Activity (Rattus norvegicus [4]): Toxic

logD at 1 h [1]: 1.7 | CLint scaled [2]: 13 mL/min/kg
SMILES: Cc1nc(-c2cnn(C)c2-c2ccc(Cl)cn2)c2c(N3CCC3)ncnn12
Activity (Rattus norvegicus [3]): Toxic | Activity (Rattus norvegicus [4]): Toxic

Papp A→B (human MDR1): 1.1 ×10⁻⁶ cm/s | Drug metabolism (Liver [7]): Metabolite_Detected | Drug metabolism (Liver [8]): Metabolite_Detected | Drug metabolism (Liver [9]): Metabolite_Detected | Drug metabolism [10]: Metabolite_Detected | Drug metabolism [11]: Metabolite_Detected | Drug metabolism [12]: Metabolite_Detected
SMILES: Cc1nc(-c2cnn(C)c2-c2ccc(C(F)(F)F)cn2)c2c(NCCC(=O)O)ncnn12
